Test results reported in the RNAGym collection of RNA variant scans (doi:10.1126/science.aae0568).
Fewer inactive variants are shown than the library holds.

B1: tRNA (parent)
chain: GUUCCGUUGGCGUAAUGGUAACGCGUCUCCCUCCUAAGGAGAAGACUGCGGGUUCGAGUCCCGUACGGAACG

Variants of: B1
Assay: yeast fitness relative to wild type (ratio to wild type); higher = fitter; tRNA-Arg(CCU), competitive growth, 37 C, YPD
Method in brief: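 Amplicons of the tRNA-Arg(CCU) gene were sequenced, 100-nucleotide paired-end, from the start population and from each end population of a pooled yeast competition. The competition, in six parallel replicates, lasted 24 hours in YPD at 37°C. Fitness relative to wild type was calculated from changes in genotype frequencies. Genotypes had to have ≥ 100 starting reads, and estimates < 0.5 were set to 0.5.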

Q: Which yeast fitness does the source give for GUUCCGUUGGCGUAAUGGUAGCGCGUCUGCCUCCUAAGGAGAAGACUGCGGGUUCGAGUCCUGUACGGAACG here?
A: The yeast fitness was 0.651.

Q: With GUUCGGUUGGCGUAAUGGUAACGCGUCUCCCUCCUAAGGAGACGACUGCGGGUUCGAGUCCCGUACAGAACG as the variant, how does the yeast fitness read?
A: The yeast fitness was 0.565.

Q: For GUUCCGUUGGCGUAAUGGUAAUGCGUCUUCCUCCUAAGAAAAAGACUGCGGGUUCGAGUCCCGUACGGAACG, which yeast fitness is on record?
A: Its yeast fitness is ≤ 0.5.

Q: With GUUCCGUGGGCGUAAUGGUAGCGCGUCUUCCCCCUAAGGAGAAGACUGCGGGUUCGAGUCCCGUACGGAACG as the variant, how does the yeast fitness read?
A: The yeast fitness was ≤ 0.5.

Q: For GUUCCGUGGGCGUAAUGGUUACGCGUCUCCCUCCUCAGGAGAAGACUGCGGGUUCGAGUCCCGUGCGGAACG, which yeast fitness is on record?
A: Its yeast fitness is ≤ 0.5.

Q: Which yeast fitness does the source give for GUUCCGUUGGCGUAAUGGUAAGGCGUCACCCUCCUAAGGAGAAGACUGCGGGUUCGAGUCCCGUACCGAACG here?
A: Its yeast fitness is ≤ 0.5.

Q: Which yeast fitness does the source give for GUUCCGUUGGCGUAAUGCUAACGGGUCUCCCUCCUCACGAGAAGACUGCGGGUUCGACUCCCGUACGGAACG here?
A: Its yeast fitness is ≤ 0.5.

Q: With GUUCCGUUCGCGUAAUGGUAACGCGUCUCCCUCCUAAGGAGAAGACUGCGGGUUAGAGUCCCGUACGGAACG as the variant, how does the yeast fitness read?
A: The yeast fitness was 0.631.

Q: With GUUCCGUUGGCGUAAUGGUAACGCGUCUCCCUCCUACGGAGAAGACUGCGGGUUGGAGUCCCGUACGGCACG as the variant, how does the yeast fitness read?
A: Its yeast fitness is ≤ 0.5.

Q: With GUUCCGUUGGCGUAAUGCUAACGCGUCUCCCUCCUUAGGAGAAGACUGCGGGUUUGAGACCCGUACGGAACG as the variant, how does the yeast fitness read?
A: Its yeast fitness is ≤ 0.5.

Q: With GUACCCUUGGCGUAAUAGUAACGCGUCUCCCUCCUAUGGAGAAGACUGCGGGUUCGAAUCCCGUACGGAACG as the variant, how does the yeast fitness read?
A: The yeast fitness was ≤ 0.5.

Q: Which yeast fitness does the source give for GAUCCGUUGGCGUAAUGGUAGCGCGUCUCCCUCCUAAGCAGAAGACUGCGGGUUCGAGUCCCGUACGGCACG here?
A: The yeast fitness was ≤ 0.5.

Q: Which yeast fitness does the source give for GUUCCGCUGGCGUAAUGGUAACGCGUCUCCCGCCUAAGGAGAAGACUGCGGGUUCUAGUCCCGUACGGAACG here?
A: The yeast fitness was ≤ 0.5.

Q: For GUUCCGUUGGCGUAAUGGUAACGCGUCUCCCUCCUAAGGAGAAGACUGCGGCUUUGAGUCCCAUUCGGAACG, which yeast fitness is on record?
A: Its yeast fitness is ≤ 0.5.

Q: With GUUCCGUUGGCGUACUGGUAACGCGUUUCCAUCCUAAGGAGAAGACUGCGGGUUUGAGUCCCGUACGAAACG as the variant, how does the yeast fitness read?
A: Its yeast fitness is ≤ 0.5.

Q: For GUUCCGUGGACGUAAUGGUAACGCGUCUCCCUCCUAAGGAGAAGACUGCGGGUUCGAGUCCCGUACGGAACG, which yeast fitness is on record?
A: The yeast fitness was ≤ 0.5.

Q: For GUUCCGUUGGCGUAAUGGUAACGCGUCUCCCUCCAAAGGAGAAGACUGCGGGUUCGAAUCCCGUACCGAACG, which yeast fitness is on record?
A: The yeast fitness was ≤ 0.5.

Q: Which yeast fitness does the source give for GUUCCGUUGGCGUAAUGGUAAUGCAUCUCCCUCCUAAGGAGAAGACUGCGGGUUCGAGUCCCGUACGGAACG here?
A: The yeast fitness was 0.849.

Q: Which yeast fitness does the source give for GUUCCGUUGGAGUAAUGGUAGCGCGUCUCCCUCCUAAGGAGAAGACUGCGGGUUCGAGUCCGGUACGGAACG here?
A: Its yeast fitness is 0.655.

Q: Which yeast fitness does the source give for GUUAAGUUGGCGUAAUGGUAACGCGUCUCCCUCCUAAGGAGUAGACUGCGGGUUCGCGUCUCGUUCGGAACG here?
A: The yeast fitness was ≤ 0.5.

Q: Which yeast fitness does the source give for GUUCCGUUGGCGUAAUGGUAACGCGUCUCCAUCCUUAGGAGAAGACUGCGGGAUCGAGUCCCGUACGGAACG here?
A: The yeast fitness was ≤ 0.5.

Q: With GUUCCGUUGGCGUAAUGGUAUCGCGACUCCCUCCUACGGAGAAGACUGCGGGUUCGAGUCCGGUACGGAACG as the variant, how does the yeast fitness read?
A: Its yeast fitness is ≤ 0.5.

Q: Which yeast fitness does the source give for GUUCCGUUGGGGUAAUGGUAAUGCGUCUCCCUCCUAAGGAGAAGACUGCGGGUUCGAGUCCCGUACGCAACG here?
A: The yeast fitness was 0.732.

Q: For GUUCCGUUGGCGUAAUGGUACCGAGUCUCCCUCCUAAGGAGAAGACUGCGGGUUCGAGUCCCGUCCGGAACG, which yeast fitness is on record?
A: The yeast fitness was ≤ 0.5.

Q: For GUUCCGUUGCCGUUAUGGUAACGCGUCUCCCUCCUAAGGAGAAGACUGCGGGUUCGAGUCCCGUACGGAACG, which yeast fitness is on record?
A: The yeast fitness was 0.546.

Q: With GUUCCGUUGGCGUAAUGGUAACGCCUCUCCCUCCUAAGGAGAAGACUGCGGGUUCGAGUCCCGUAAGGAACG as the variant, how does the yeast fitness read?
A: The yeast fitness was 0.677.

Q: For GUUCCGUUGGCGUAAUCGUAACGCGUCUCCCUCCUAGGGCGAAGACUGCGGGUUCGAGUCCCGUACGGAACG, which yeast fitness is on record?
A: The yeast fitness was 0.619.

Q: For GUUCCGUUGGCGUAAUGGUAACGCGUCUCGCUCCUAAGGAGUAGGCUGCGGGUUCGAGUCUCGUACAGAACG, which yeast fitness is on record?
A: The yeast fitness was ≤ 0.5.

Q: With GUUCUGUUGGCGUAAUGGUAACGCGUCUCCCUCCUAAGGAGAAGACUGCGGGUUCGGGUCCCAUACGGAACG as the variant, how does the yeast fitness read?
A: Its yeast fitness is 0.63.

Q: Which yeast fitness does the source give for GUUCCGUUGGCAUAAUGGGAACGCGUCUCCCUCCCAAGGUGAAGACUGCGGGUUCGAGUCACGUACGGAACG here?
A: The yeast fitness was ≤ 0.5.

Q: Which yeast fitness does the source give for GUUCCGUUGGCGUAAUGGUAACGCGUCGCCCUCCUAAGGAGAAGACUGCGGGUUCGAGUGCCGUACGGAACG here?
A: Its yeast fitness is 0.603.

Q: Which yeast fitness does the source give for GUUCUGUUGGCGUAAUGGUAACGCGUCUCCCUCCUAAGGAGAAGGCUGCGGGUUCGAGUCGCGUAUGGUACG here?
A: Its yeast fitness is ≤ 0.5.

Q: Which yeast fitness does the source give for GUUCCGUUGGCGUAAUGGUAACGCGUGUCCCUCCUAAGGAGAAGACUGCGGGGUCGAGUCCCGUACGGAACG here?
A: Its yeast fitness is ≤ 0.5.

Q: For GUUCCGUUAGCGUAAUGGUAACGCGUCUCCCUCCUAAGGAGAAGACUGAGGGUUCGAGUCCCGUACGGAACG, which yeast fitness is on record?
A: The yeast fitness was 0.654.

Q: For GUUCCGUUGGCGUAAUGCUAACGCGUCUCCCUCCUAAGGAGAAGCCUGCGGAUUCGAGUCCCGUCCGGAACG, which yeast fitness is on record?
A: The yeast fitness was ≤ 0.5.

Q: For GUUCCGUUGGCGUAACGGUAACGUGUCUCUCUCCUAAGGAGAAGACUGCGGGUUCGAGUCCCGUACGGAACG, which yeast fitness is on record?
A: Its yeast fitness is ≤ 0.5.

Q: With GUUCCGUUGGCGUAAUGGUAACGCGUCUCCCUCCUAAGGAGAAGACUGCGGGUUCAAGCCCCGUACGGAACG as the variant, how does the yeast fitness read?
A: Its yeast fitness is 1.05.

Q: For GUUCCAUUGGCGUUAUGGUAACGCGUCUCCCUCCUAAGGAGAAGACUGCGGGUUCGGGUCCCGGACGGAACG, which yeast fitness is on record?
A: The yeast fitness was ≤ 0.5.
